Shown are actives, neighbours in structure and some others; about 4% of the full set was active somewhere.
SIRT5 block: sirtuin-5 (human) deacylase inhibition; actives 1.1% (n = 330,000); Q9NXA8; Purified SirT5, succinyl-peptide AMC, trypsin-coupled fluorescence; inhibition, % at 15 µM; in the data active = inhibition above about 15%
Target sequence (Q9NXA8 whole entry, looked up): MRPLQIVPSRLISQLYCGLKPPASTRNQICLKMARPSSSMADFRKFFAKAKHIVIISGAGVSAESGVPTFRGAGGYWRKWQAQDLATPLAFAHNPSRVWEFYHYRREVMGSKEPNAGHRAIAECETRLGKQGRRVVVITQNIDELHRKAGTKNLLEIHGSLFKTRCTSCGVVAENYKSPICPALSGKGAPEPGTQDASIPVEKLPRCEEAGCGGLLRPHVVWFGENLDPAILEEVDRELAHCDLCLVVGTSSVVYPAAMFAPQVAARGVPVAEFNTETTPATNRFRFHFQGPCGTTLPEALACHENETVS
FGF22 binding-1: shifts melting point of recombinant human FGF22 | actives 1.5% (n = 340,000) | AID 651658 | activity (Tm shift, normalised), % at 9.99 µM | recombinant FGF22 thermal shift, SYPRO orange fluorescence; percent of sucrose octasulfate shift, DMSO zero | Q9HCT0;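 active = mean Tm shift, scaled 0 neutral to 100 positive control, at about 1.3% or above, every replicate too, limit read from the data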
Target sequence (Q9HCT0 whole entry, looked up): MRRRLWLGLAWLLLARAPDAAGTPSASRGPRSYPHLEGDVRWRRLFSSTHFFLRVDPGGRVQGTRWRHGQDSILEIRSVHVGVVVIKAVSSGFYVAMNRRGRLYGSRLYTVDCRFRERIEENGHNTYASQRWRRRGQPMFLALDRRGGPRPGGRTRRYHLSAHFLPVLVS
Statin myotox sup: suppression of simvastatin myotoxicity | C2C12 myotubes + simvastatin, ATP luminescence, 48 h; scaled: DMSO 0, geranylgeraniol control 100 | rescue of ATP level, % at 7.49 µM | actives 0.78% (n = 330,000);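 active = mean ATP rescue above about 67%, or every replicate alone reaching that limit, limit read from the data, passing the limit was not always enough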;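 also: myotubes were challenged with 10 µM simvastatin during compound exposure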
E-sel inducer: E-selectin induction on HUVECs | activation, % at 7.58 µM | actives 0.37% (n = 260,000) | HUVEC E-selectin immunofluorescence imaging; normalized: neutral wells 0, TNF-alpha wells 100;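 active = mean E-selectin-positive cell signal at least 10% of the positive control, reached in at least 60% of replicates, without over 20% cell loss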
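Read-out basis: % PE-positive cells; Test system: HUVEC primary endothelial cells; Technique: immunofluorescence imaging; Dosing: single-point compound dose.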
FN deposit inh: fibronectin deposition inhibition | AH1F fibroblasts, Alexa488-fibronectin deposition fluorescence, overnight | inhibition, % at 12.6 µM | actives 0.086% (n = 350,000);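 active = mean inhibition across replicates of 30% or more, regardless of how many single replicates reach that level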;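 also: positive control wells lacked labelled fibronectin entirely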
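Material: AH1F fibroblast monolayer depositing Alexa488-labelled fibronectin into matrix / Amount: 10000 AH1F cells per well / Signal: fluorescence 485/525 nm / Medium: DMEM, 2% serum / Compound: single dose, pinned / Incubation: 1 h cell adhesion before compound, then overnight fibronectin incubation / Reagent: Alexa488-FN, 24 nM final / Read-out: inhibition of fibronectin deposition signal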
rRNA inh HTS: selective bacterial rRNA inhibition in E. coli; E. coli WT GFP vs humanized-ribosome RFP mutants, fluorescence, 24 h; stronger effect = lower value; DMSO median 0, no signal -100; actives 1.6% (n = 350,000); GFP signal change (wild-type ribosome), % (test concentration not listed);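 active = significant combined selectivity score with lowered wild-type GFP, culture density cut under 30%, mutant RFP and density less affected; inactive = any of these conditions unmet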
FGF22 binding-2: binds human FGF22 shifting its melting temperature; shares compounds with FGF22 binding-1; recombinant FGF22 thermal shift, SYPRO orange fluorescence; AID 720646; thermal shift activity, °C (ΔTm) at 38 µM; actives 2% (n = 1,000);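 active = fitted rise in melting shift crosses a set limit at or below the top valid dose tested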
SYPRO no-protein: shows thermal shift signal without protein, FGF22 counter-screen; shares compounds with FGF22 binding-1; actives 2% (n = 1,000); AC50, µM (top dose mostly 38 µM); compound-only SYPRO orange thermal shift counter-screen, no protein;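 active = rising signal whose fitted curve reaches the 0.54 level within the top valid dose, showing a melting point, actives reach about 13 µM in these data; inactive = the rest, including activity in the opposite direction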; also: value is where the raw curve crosses a fixed level and not half-maximal
An asterisk follows results filed as active; i = inactive; / = no result given; ! = repeats disagree; [ ] = dose if it differs, or a comment.

SMILES | SIRT5 block | FGF22 binding-1 | Statin myotox sup | E-sel inducer | FN deposit inh | rRNA inh HTS | FGF22 binding-2 | SYPRO no-protein
COc1ccc(NC(=O)CN(C)C(=O)c2cn(-c3ccccc3)nc2-c2cccnc2)cc1 | 4.2 | 2.4* | -4.3 | 1.3 | 0.6 | -4.1 | 0.223 | i
Cc1ccc(-c2c[n+](CC(=O)Nc3ccc(C)cc3C)c3n2CCC3)cc1 | / | 13.9* | 1.3 | 0.2 | -2.5 | -33.1* | 0.242 | i
C[C@@H]1CN([C@@H](C)CO)C(=O)c2cccc(NC(=O)C3CC3)c2O[C@H]1CN(C)Cc1ccncc1 | 1.5 | 1.2* | -13.6 | 1.3 | / | 1.8 | 0.096 | i
CCNC(=O)[C@@H]1[C@@H](CO)[C@@H]2Cn3c(ccc(-c4ccccc4F)c3=O)[C@H]1N2S(C)(=O)=O | -6.7 | / | / | -0.5 | / | 0.5 | / | /
COc1ccc2c3c(n(C)c2c1)[C@H](CO)N(Cc1ccncc1)CC31CCN(C(=O)NC(C)C)CC1 | 0.9 | -0.1 | / | 0.3 | / | 3.2 | / | /
O=C(CSc1nnc(-c2ccncc2)s1)Nc1ccc(Cl)c(C(=O)O)c1 | 0.2 | 0.2 | 8.7 | / | 2.0 | 3.0 | / | /
O=C(c1ccccc1)N1CC2(C1)[C@H](c1ccccc1)[C@H](CO)N2Cc1cc(F)ccc1F | -1.7 | 1.3* | / | 0.0 | / | -6.3 | 0.152[42 µM] | i
COc1ccc(-c2ccc([C@H]3[C@H](CO)N4CCCCN(C(=O)c5ccc6c(c5)OCO6)C[C@@H]34)cc2)cc1 | -1.0 | 1.4* | 54.8 | -0.1 | / | -16.1 | 0.037[42 µM] | i
Cc1ccsc1C(=O)NNC(=O)c1ccc(NS(=O)(=O)c2cccs2)cc1 | 8.2 | 1.6* | 4.5 | 0.7 | -0.5 | 8.1 | 0.021 | i
CCOc1ccc(NC(=O)c2cccc(-n3cccc3)c2)cc1S(=O)(=O)N1CCOCC1 | -32.1 | 2.3* | 0.0 | / | 11.1 | -9.2 | -0.154 | i
CO[C@@H]1CN(C)C(=O)c2ccc(NC(=O)C3CCCCC3)cc2OC[C@@H](C)N(C(=O)c2ccccc2)C[C@@H]1C | 7.7 | -0.2 | 0.2 | -0.2 | -1.5 | -3.1 | / | /
COc1ccc(CN2C(=O)N(c3ccc(OC)cc3)C(=O)C2CC(=O)Nc2ccccc2)cc1 (stereo not given) | -10.4 | 1.4* | -4.8 | 0.0 | -2.0 | -2.3 | -0.539 | i
Cc1onc(-c2ccccc2)c1C(=O)c1c[nH]c(C(=O)NCc2ccncc2)c1 | -4.1 | -0.1 | / | -2.2 | -2.9 | -5.7 | / | /
CCOC(=O)[C@]12CCCC=C1N(Cc1ccccc1)C(=O)[C@H](CC(=O)NCC1CCCCC1)C2 | 3.5 | 2.2* | / | 0.6 | -7.2 | -30.4 | -0.08 | i
O=C(CCc1ccccc1)c1c(O)cc(O)cc1O | / | 21.0* | -13.7 | / | / | / | 0.089 | i
CO[C@@H]1CN(C)C(=O)c2cc(NS(=O)(=O)c3ccccc3C)ccc2OC[C@@H](C)NC[C@H]1C | -1.7 | 0.2 | 10.5 | 0.1 | -5.9 | 2.2 | / | /
COC(=O)CNC(=O)CSc1nc2c(sc(=S)n2-c2ccccc2)c(=O)[nH]1 | 5.0 | -0.3 | 5.0 | -0.1 | -2.0 | 1.8 | / | /
CN(C)c1nc(-c2ccccn2)nnc1-c1ccccc1 | / | / | / | / | 3.8 | / | / | /
COc1ccccc1NC(=O)CNC(c1ccccc1)c1ccccc1 | -2.2 | -0.3 | 8.8 | -7.9 | 4.2 | -8.1 | / | /
Cc1[nH]c(=O)[nH]c(=O)c1S(=O)(=O)Nc1cccc([N+](=O)[O-])c1C | 0.0 | 4.6* | 1.1 | -0.1 | 0.8 | 8.6 | -0.021 | i
COc1ccc(CN(C)C[C@H]2Oc3ccc(NC(=O)Cc4ccccc4)cc3C(=O)N([C@@H](C)CO)C[C@H]2C)cc1 | 3.2 | 8.9* | 17.1 | 1.1 | / | -2.9 | 0.064 | i
